Calls of active or inactive are those of the source.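 Rule for the calls: active = average efficacy above 50%; inactive = the rest.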
Tested on: U2OS-GPR55 ERK1/2 phosphorylation, western blot
Assay: GPR55 agonist-induced ERK1/2 phosphorylation, SAR follow-up, mechanism study, cell-based, U2OS-GPR55, western blot, MAPK activation (AID 485279)
Settings: at 1 µM, stronger effect = higher value; for stimulation: measured here: ERK stimulation vs negative control
How it was run: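 Schedule – 10 min compound exposure, room temperature · Material – GPR55/beta-arrestin-GFP U2OS cells · Signal – two-colour fluorescent western blot of cytosolic lysates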

Structure (SMILES): CCCN(CCC)Cc1c(C(=O)NN=Cc2c[nH]c3ccccc23)nnn1-c1nonc1N
- efficacy: -65.3% (inactive)
- stimulation: 77.7%

Structure (SMILES): CC(C)Oc1ccc(S(=O)(=O)N2CCOCC2)cc1NC(=O)c1ccc(N2CCCC2=O)cc1
- efficacy: 103%
- stimulation: 143%

Structure (SMILES): Cc1occc1C(=O)Nc1ccc(OCc2ccccc2)cc1
- efficacy: 69%
- stimulation: 127%

Structure (SMILES): COc1ccc2cc(C)c3nnc(SCC(=O)Nc4nc(-c5ccc(F)cc5)cs4)n3c2c1
- efficacy: 133%
- stimulation: 168%

Structure (SMILES): COc1ccc(S(=O)(=O)N2CCOCC2)cc1NC(=O)c1cc2c(s1)CCCC2
- efficacy: 95.6%
- stimulation: 135%

Structure (SMILES): COc1ccc(-c2csc(NC(=O)CSc3nnc4c(C)cc5ccccc5n34)n2)cc1
- efficacy: 79.7%
- stimulation: 133%

Structure (SMILES): COc1ccccc1/C=C/C(=O)NC(=S)Nc1ccc(S(=O)(=O)N(C)c2ccccc2)cc1
- efficacy: 259%
- stimulation: 201%

Structure (SMILES): CN(C)S(=O)(=O)c1ccc(N2CCCC2)c(C(=O)N2CCN(c3ccc([N+](=O)[O-])cc3)CC2)c1
- efficacy: 63.1%
- stimulation: 141%

Structure (SMILES): Cc1cccc(N2CCN(C(=O)c3cc(S(=O)(=O)N(C)C)ccc3N3CCCC3)CC2)c1C
- efficacy: 128%
- stimulation: 149%

Reference: PubChem BioAssay AID485279 (Sanford-Burnham Center for Chemical Genomics, 2010)
